PAFAH1B2 FP inh – blocks human PAF acetylhydrolase 1b catalytic subunit 2; P68402; actives 1.2% (n = 340,000); AID 492953; inhibition, % at 3.39 µM; recombinant PAFAH1B2, FP-rhodamine activity probe, fluorescence polarization;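 active = inhibition above the mean of all tested compounds plus 3 SD, cut at about 24% in these data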;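 also: 0% = enzyme with DMSO and 100% = wells lacking PAFAH1B2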
pPAFAH inh – inhibitors of human plasma PAF acetylhydrolase (pPAFAH). actives 1.5% (n = 330,000). recombinant pPAFAH, FP-rhodamine probe fluorescence polarization. AID 463082. inhibition, % at 3.39 µM. Q13093;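 active = inhibition above the mean inhibition across the screen plus 3 SD, cut at about 25% in these data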;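 also: inhibitors block binding of the rhodamine activity-based probe so polarization drops; 0% = enzyme with DMSO and 100% = wells lacking pPAFAH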
Target sequence (Q13093 whole entry, looked up): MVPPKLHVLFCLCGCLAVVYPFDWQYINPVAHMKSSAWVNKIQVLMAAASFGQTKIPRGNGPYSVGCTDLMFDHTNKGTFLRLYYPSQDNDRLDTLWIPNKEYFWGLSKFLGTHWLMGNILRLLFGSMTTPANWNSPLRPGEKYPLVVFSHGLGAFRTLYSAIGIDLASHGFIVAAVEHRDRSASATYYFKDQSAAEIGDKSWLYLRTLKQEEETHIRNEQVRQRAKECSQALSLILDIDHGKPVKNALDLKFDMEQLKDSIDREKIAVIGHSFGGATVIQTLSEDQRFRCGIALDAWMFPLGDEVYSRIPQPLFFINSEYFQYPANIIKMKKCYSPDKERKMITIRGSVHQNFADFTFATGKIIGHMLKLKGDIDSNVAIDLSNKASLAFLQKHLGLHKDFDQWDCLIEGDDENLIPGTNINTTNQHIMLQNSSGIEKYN
IMP-1 inh – blocks Pseudomonas aeruginosa IMP-1 metallo-beta-lactamase; actives 0.45% (n = 290,000); inhibition, % at 5.6 µM; purified IMP-1, nitrocefin hydrolysis, epi-absorbance fluorescence;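 active = inhibition above the mean plus 3 SD of all compounds in the same screening run, cut at about 4.5% in these data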;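 also: 0% = IMP-1 with DMSO and 100% = DMSO wells lacking enzyme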
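Material – recombinant IMP-1 enzyme, purified · Amount – IMP-1 0.2 nM before substrate addition · Medium – HEPES buffer pH 7.1 with ZnSO4 and Brij 35 · Timing – 25 °C, 15 min preincubation, 25 min reaction · Measured by – plate fluorescence quenching by hydrolysis product, ex 480/em 530 nm · Read-out – percent enzyme inhibition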
PAFAH1B3 inh – inhibitors of human PAFAH1B3. inhibition, % at 3.39 µM. Q15102. recombinant PAFAH1B3, FP-rhodamine probe, fluorescence polarization. actives 0.28% (n = 340,000);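 active = inhibition above the screen-wide average of all tested compounds plus 3 SD, cut at about 25% in these data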;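 also: 0% = enzyme with DMSO only and 100% = wells lacking PAFAH1B3 protein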
VIM-2 inhibitor – blocks Pseudomonas aeruginosa VIM-2 metallo-beta-lactamase. inhibition, % at 5.6 µM. purified VIM-2, nitrocefin hydrolysis, epi-absorbance fluorescence. actives 0.89% (n = 290,000);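 active = inhibition above the mean of all tested compounds plus 3 SD, cutoff set per screening run, cut at about 7.5% in these data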;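 also: red hydrolysis product quenches plate fluorescence so inhibitors raise well fluorescence; 0% = enzyme with DMSO and 100% = DMSO without enzyme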
PAFAH2 FP inh – PAFAH2 (human) inhibition | recombinant PAFAH2, FP-rhodamine activity probe, fluorescence polarization | actives 0.99% (n = 340,000) | Q99487 | inhibition, % at 3.39 µM;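 active = inhibition above the mean over all tested compounds plus 3 SD, cut at about 30% in these data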;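 also: inhibitors block probe labeling of enzyme so polarization drops; 0% = enzyme with DMSO and 100% = wells lacking PAFAH2 protein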
Active calls of the source: *. Compounds with a hit are over-represented: about 3.6% of the library has one in this group of screens.

Results for CCOC(=O)c1cc2c(=O)n3cccc(C)c3nc2n(CCCOC)c1=NC(=O)c1cccnc1 ?
PAFAH1B2 FP inh: -3.1; pPAFAH inh: -1.1; IMP-1 inh: -3.4; PAFAH1B3 inh: 4.7; VIM-2 inhibitor: 10.3*; PAFAH2 FP inh: -2.6

How did CCN(C(=O)CSc1nc2ccc([N+](=O)[O-])cc2s1)c1c(N)n(Cc2ccccc2)c(=O)[nH]c1=O do in these assays?
PAFAH1B2 FP inh: 4.2; PAFAH1B3 inh: 9.0; PAFAH2 FP inh: -2.2

How did Cc1sc(-c2ccncc2)nc1OC(=O)c1ccc(F)cc1F do in these assays?
PAFAH1B2 FP inh: -2.3; pPAFAH inh: 3.0; IMP-1 inh: 10.1*; PAFAH1B3 inh: 3.4; VIM-2 inhibitor: 0.0; PAFAH2 FP inh: 3.6

How did COc1cc(/C(C)=C/c2ccccc2)c2c(c1)oc1ccccc12 do in these assays?
pPAFAH inh: -2.0; IMP-1 inh: -2.2; VIM-2 inhibitor: -2.5

Results for O=C1C(Cl)=C(NCc2ccco2)C(=O)c2ccccc21 ?
PAFAH1B2 FP inh: 8.7; PAFAH1B3 inh: 17.9; PAFAH2 FP inh: 13.2

How did CC(C)N(C(=O)[C@H]1C[C@H](CC(=O)NCCCn2ccnc2)C(=O)N2CCc3c([nH]c4ccc(Cl)cc34)[C@]12C)C(C)C do in these assays?
PAFAH1B2 FP inh: 3.0; pPAFAH inh: 5.9; PAFAH1B3 inh: 4.6; PAFAH2 FP inh: -9.3

What do the screens show for `CC1(OC(=O)c2cnc3ccccc3n2)C(=O)C=C2C=C(C3CC3)OC=C2C1=O` (configuration not stated)?
pPAFAH inh: 50.5*

Results for Cn1c(=O)n(CCCOc2ccc(Br)cc2)c2ccccc21 ?
PAFAH1B2 FP inh: 5.1; pPAFAH inh: 32.4*; IMP-1 inh: -1.6; PAFAH1B3 inh: -7.9; VIM-2 inhibitor: -1.6; PAFAH2 FP inh: 3.6

How did O=C(CN1C(=O)NC(c2ccccc2)(c2ccccc2)C1=O)NC1CCCCC1 do in these assays?
PAFAH1B2 FP inh: 2.0; pPAFAH inh: 3.6; PAFAH1B3 inh: 5.6; PAFAH2 FP inh: 5.1

How did O=C(COC(=O)CSc1ccc(F)cc1)NCCCc1ccccc1 do in these assays?
PAFAH1B2 FP inh: 29.2*; pPAFAH inh: 19.1; PAFAH1B3 inh: 1.2; PAFAH2 FP inh: 9.4

Results for CCOc1ccccc1CNc1ccc(O)cc1 ?
PAFAH1B2 FP inh: 20.7; IMP-1 inh: -1.9; PAFAH1B3 inh: 25.7*; VIM-2 inhibitor: -0.2; PAFAH2 FP inh: 34.6*

How did O=C(CCNC(=O)c1ccc([N+](=O)[O-])cc1)NCCc1ccccc1 do in these assays?
PAFAH1B2 FP inh: 3.5; pPAFAH inh: -0.2; IMP-1 inh: -2.1; PAFAH1B3 inh: 6.5; VIM-2 inhibitor: 0.1; PAFAH2 FP inh: -2.1

Results for Cn1c2ccc(F)cc2c2nc3ccccc3nc21 ?
PAFAH1B2 FP inh: -7.8; pPAFAH inh: -0.8; IMP-1 inh: -3.1; PAFAH1B3 inh: 6.4; VIM-2 inhibitor: 7.9*; PAFAH2 FP inh: 0.7

What do the screens show for `O=C(COC(=O)c1ccc[nH]c1=O)Nc1cc(S(=O)(=O)N2CCCCCC2)ccc1Cl`?
PAFAH1B2 FP inh: 4.2; PAFAH1B3 inh: 1.4; PAFAH2 FP inh: -5.0

What do the screens show for `CCC(C)[C@H](NS(=O)(=O)c1ccc(C)cc1)C(=O)N1CCC(C(=O)N2CCC(C(=O)OC)CC2)CC1` (some centres not stated)?
PAFAH1B2 FP inh: 5.5; pPAFAH inh: -1.8; IMP-1 inh: -4.0; PAFAH1B3 inh: 3.4; VIM-2 inhibitor: -3.5; PAFAH2 FP inh: 9.3

Results for C=CCc1c(C)nc(SC)nc1Nc1ccc(C(C)=O)cc1 ?
PAFAH1B2 FP inh: 1.7; pPAFAH inh: 0.8; IMP-1 inh: -3.7; PAFAH1B3 inh: -6.7; VIM-2 inhibitor: 8.1*; PAFAH2 FP inh: -2.0

What do the screens show for `CCCC/C=C1/CCC(CN(C)C)C1=O` (configuration not stated)?
PAFAH1B2 FP inh: -2.1; PAFAH1B3 inh: -1.4; PAFAH2 FP inh: 1.2
